The text below walks through data of ChEMBL document CHEMBL1147105, “In vitro and in vivo activities of PD 0305970 and PD 0326448, new bacterial gyrase/topoisomerase inhibitors with potent antibacterial activities versus multidrug-resistant gram-positive and fastidious organism groups” (2007).

Each structure is given as a SMILES string. In brackets after ≈: the same amount, converted by molar mass. Activity calls are given as the source filed them.

For test [1], the system named is Streptococcus pneumoniae. Briefly: Bactericidal activity against Streptococcus pneumoniae SV1 at 0.008 ug/ml by time-kill study. The format is functional, organism-based. The procedure, abridged: (§1)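 Time-kill in 10 ml of cation-adjusted Mueller-Hinton broth with 3% lysed horse blood, without agitation. Multiples of MIC tested. Samples taken at 0, 2, 4, 6 and 24 h and plated on tryptic soy agar with 5% sheep blood after ≥250-fold dilution, detection limit 10 CFU/ml. Counts read after 24 h at 35°C. Bactericidal defined as a ≥3 log10 drop from the starting inoculum within 24 h.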

For test [2], the system named is Streptococcus pyogenes. In words: Bactericidal activity against Streptococcus pyogenes C203 at 0.008 ug/ml by time-kill study. The format is functional, organism-based. The procedure, abridged:
as §1

Test [3] relates to Staphylococcus aureus. Briefly: Antibacterial efficacy against ciprofloxacin and methicillin-resistant Staphylococcus aureus SA2017 infected orally dosed CD1 mouse model. The format is functional. The procedure, abridged:
(§2)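 Sepsis model in female CD1 mice (6–8 weeks, 18–22 g). Lethal i.p. challenge (0.5 ml) at ≥100 median lethal doses. Streptococci were given in Todd-Hewitt broth; other organisms were given with 20% hog gastric mucin. A single oral gavage dose (0.5 ml, in 0.5% methylcellulose) was given at the time of challenge. The PD50 (mg/kg) was calculated by probit analysis.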

The test system of test [4] is Streptococcus pneumoniae. In words: Antibacterial efficacy against Streptococcus pneumoniae SVI infected orally dosed CD1 mouse model. The format is functional. The conditions noted are these: po. In a few lines: as §2
Test [5] has as its system Staphylococcus aureus. In words: Antibacterial efficacy against methicillin-resistant Staphylococcus aureus SA1417 infected orally dosed CD1 mouse model. The format is functional. In a few lines: as §2
Test [6] has as its system Staphylococcus aureus. Briefly: Antibacterial efficacy against methicillin-susceptible Staphylococcus aureus UC76 infected orally dosed CD1 mouse model. The conditions noted are these: UC76, po. The format is functional. In a few lines:
as §2

A further test relates to Enterococcus faecalis. In words: Antibacterial efficacy against Enterococcus faecalis MGH2 infected orally dosed CD1 mouse model. The format is functional. The procedure, abridged: as §2
Test [7] deals with Streptococcus pyogenes. Briefly: Bactericidal activity against Streptococcus pyogenes C203 at 2 ug/ml by time-kill study. The format is functional, organism-based. In a few lines:
as §1

The test system of test [8] is Streptococcus pyogenes. Briefly: Antibacterial efficacy against Streptococcus pyogenes C203 infected orally dosed CD1 mouse model. The following applies: C203, po. The format is functional. In a few lines: as §2
Test [9] deals with Streptococcus pneumoniae. Briefly: Bactericidal activity against Streptococcus pneumoniae SV1 at 2 ug/ml by time-kill study. The format is functional, organism-based. In a few lines: as §1

The MIC is the least concentration at which growth counts as inhibited. On to `O=C(O)c1cn(C2CC2)c2cc(N3CCNCC3)c(F)cc2c1=O` [CIPROFLOXACIN], for which the outcome in the test with Streptococcus pneumoniae [1], in the test with Streptococcus pyogenes [2], in the test on Streptococcus pyogenes [7] and in the test with Streptococcus pneumoniae [9] was Active. Moreover, the MIC against Staphylococcus aureus [3] is over 64 µg/mL; against Streptococcus pneumoniae [4] it was 2 µg/mL (≈ 6.04 µM); in the test on Staphylococcus aureus [5], 0.5 µg/mL (≈ 1.51 µM); against Staphylococcus aureus [6] it was 0.06 µg/mL (≈ 0.181 µM); in the test with Enterococcus faecalis it was 0.5 µg/mL (≈ 1.51 µM); against Streptococcus pyogenes [8], 0.5 µg/mL (≈ 1.51 µM). Moreover, the ED50 with Staphylococcus aureus [3] (read-out: PD50) is over 100 mg/kg; in the test with Streptococcus pneumoniae [4] (read-out: PD50), over 100 mg/kg; in the test on Staphylococcus aureus [5] (read-out: PD50), 18 mg/kg; in the test with Staphylococcus aureus [6] (read-out: PD50) it was 9.1 mg/kg; in the test with Streptococcus pyogenes [8] (read-out: PD50), over 100 mg/kg.
